Source: ChEMBL document CHEMBL1122395, “Tetracyclic chromophoric analogues of actinomycin D: synthesis, structure elucidation and interconvertibility from one form to another, antitumor activity, and structure-activity relationships” (1983)
Converted amounts (≈) assume the structure as drawn.

Assays:
Nucleic Acid [1] = experiment: (§1) Melting temperature of DNA-drug complex minus melting temperature of purified calf-thymus DNA; assay type: functional; settings: Bos taurus
CCRF-CEM = experiment: Growth inhibitory activity against human lymphoblastic leukemia cells(CCRF-CEM); assay type: functional; settings: read-out: ID50 (the source's name)
Summary of the method: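 Log-phase human lymphoblastic leukemia CCRF-CEM cells grown in suspension culture. Compounds dissolved in Me2SO, final growth medium contained 5% Me2SO. Test solutions kept at 0-4 °C, protected from light, homogeneity checked by HPLC before testing. ID50 reported in ng/mL.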

Mus musculus = organism: Mus musculus; experiment: Male CDF1 hybrid treated mice out of seven which survived over 60 days after the treatment.; assay type: functional
Summary of the method: (§2)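 Male CDF1 mice, seven per group, given 10^6 P388 cells ip on day 0. Drugs were given ip in 10% Me2SO-saline on days 1, 5 and 9, with solutions kept at 0-4 °C, protected from light and checked for homogeneity by HPLC. A range of doses was run and the optimal nontoxic dose reported. Read-outs were median survival time, percent increase in life span, and cures (over-60-day survivors, average of two experiments).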

P388 [2] = experiment: Median survival time observed in P-388 cells infected male CDF1 hybrid mice after intraperitoneal administration at 1200 ug/kg optimal dose; assay type: functional, Mus musculus; summary of the method: as §2
P388 [3] = experiment: Percent increase in life span observed in P-388 cells infected male CDF1 hybrid mice after intraperitoneal administration at 1200 ug/kg optimal dose; assay type: functional, Mus musculus; summary of the method: as §2
Nucleic Acid [4] = experiment: as §1; assay type: functional; settings: Bos taurus; remark: listed apart in the source
Summary of the method: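 Calf-thymus DNA, purified. ΔTm is the Tm of the DNA-drug complex minus the Tm of DNA alone. Medium was 0.01 M phosphate buffer, pH 7.0, with EDTA.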

P388 [5] = experiment: Percent increase in life span observed in P-388 cells infected male CDF1 hybrid mice after intraperitoneal administration at 600 ug/kg optimal dose; assay type: functional, Mus musculus; summary of the method: as §2
P388 [6] = experiment: Median survival time observed in P-388 cells infected male CDF1 hybrid mice after intraperitoneal administration at 600 ug/kg optimal dose; assay type: functional, Mus musculus; summary of the method: as §2
P388 [7] = experiment: Percent increase in life span observed in P-388 cells infected male CDF1 hybrid mice after intraperitoneal administration at 900 ug/kg optimal dose; assay type: functional, Mus musculus; summary of the method: as §2
P388 [8] = experiment: Median survival time observed in P-388 cells infected male CDF1 hybrid mice after intraperitoneal administration at 900 ug/kg optimal dose; assay type: functional, Mus musculus; summary of the method: as §2
P388 [9] = experiment: Median survival time observed in P-388 cells infected male CDF1 hybrid mice after intraperitoneal administration at 1800 ug/kg optimal dose; assay type: functional, Mus musculus; summary of the method: as §2
P388 [10] = experiment: Percent increase in life span observed in P-388 cells infected male CDF1 hybrid mice after intraperitoneal administration at 1800 ug/kg optimal dose; assay type: functional, Mus musculus; summary of the method: as §2

Structure (SMILES): Cc1c2oc3c(C)c(O)c(N)c(C(=O)N[C@H]4C(=O)N[C@@H](C(C)C)C(=O)N5CCC[C@H]5C(=O)N(C)CC(=O)N(C)[C@H](C(C)C)C(=O)O[C@H]4C)c3nc-2c(C(=O)N[C@@H]2C(=O)N[C@H](C(C)C)C(=O)N3CCC[C@@H]3C(=O)N(C)CC(=O)N(C)[C@@H](C(C)C)C(=O)O[C@@H]2C)cc1=O
- ΔTm (Nucleic Acid [1]): 6.7 °C

Structure (SMILES): Cc1ccc(C(=O)N[C@@H]2C(=O)N[C@H](C(C)C)C(=O)N3CCC[C@H]3C(=O)N(C)CC(=O)N(C)[C@@H](C(C)C)C(=O)O[C@@H]2C)c2c1Oc1c(c(C(=O)N[C@@H]3C(=O)N[C@H](C(C)C)C(=O)N4CCC[C@H]4C(=O)N(C)CC(=O)N(C)[C@@H](C(C)C)C(=O)O[C@@H]3C)c3nc(-c4ccc(Cl)cc4Cl)c(=O)oc3c1C)N2
- IC50 (CCRF-CEM): 3.2 µg/mL (≈ 2.22 µM)
- Cures (Mus musculus): 0
- MST (P388 [2]): 28 days
- ILS (P388 [3]): 155%

Structure (SMILES): Cc1nc2c(C(=O)N[C@H]3C(=O)N[C@H](C(C)C)C(=O)N4CCC[C@H]4C(=O)N(C)CC(=O)N(C)[C@@H](C(C)C)C(=O)O[C@H]3C)c3c(c(C)c2o1)Oc1c(C)ccc(C(=O)N[C@@H]2C(=O)N[C@H](C(C)C)C(=O)N4CCC[C@H]4C(=O)N(C)CC(=O)N(C)[C@@H](C(C)C)C(=O)O[C@@H]2C)c1N3
- ΔTm (Nucleic Acid [4]): 0 °C

Structure (SMILES): Cc1ccc(C(=O)N[C@@H]2C(=O)N[C@H](C(C)C)C(=O)N3CCC[C@H]3C(=O)N(C)CC(=O)N(C)[C@@H](C(C)C)C(=O)O[C@@H]2C)c2c1Oc1c(c(C(=O)N[C@@H]3C(=O)N[C@H](C(C)C)C(=O)N4CCC[C@H]4C(=O)N(C)CC(=O)N(C)[C@@H](C(C)C)C(=O)O[C@@H]3C)c3nc(-c4cccc(Cl)c4)c(=O)oc3c1C)N2
- ILS (P388 [5]): 164%
- MST (P388 [6]): 29 days
- IC50 (CCRF-CEM): 1.6 µg/mL (≈ 1.14 µM)
- Cures (Mus musculus): 0

Structure (SMILES): Cc1ccc(C(=O)N[C@@H]2C(=O)N[C@H](C(C)C)C(=O)N3CCC[C@H]3C(=O)N(C)CC(=O)N(C)[C@@H](C(C)C)C(=O)O[C@@H]2C)c2c1Oc1c(c(C(=O)N[C@@H]3C(=O)N[C@H](C(C)C)C(=O)N4CCC[C@H]4C(=O)N(C)CC(=O)N(C)[C@@H](C(C)C)C(=O)O[C@@H]3C)c3nc(-c4ccc5ccccc5c4)c(=O)oc3c1C)N2
- IC50 (CCRF-CEM): 1 µg/mL (≈ 0.703 µM)
- Cures (Mus musculus): 0
- MST (P388 [2]): 26 days
- ILS (P388 [3]): 136%

Structure (SMILES): CCCCCCc1nc2c(C(=O)N[C@@H]3C(=O)N[C@H](C(C)C)C(=O)N4CCC[C@H]4C(=O)N(C)CC(=O)N(C)[C@@H](C(C)C)C(=O)O[C@@H]3C)c3c(c(C)c2oc1=O)Oc1c(C)ccc(C(=O)N[C@@H]2C(=O)N[C@H](C(C)C)C(=O)N4CCC[C@H]4C(=O)N(C)CC(=O)N(C)[C@@H](C(C)C)C(=O)O[C@@H]2C)c1N3
- IC50 (CCRF-CEM): 2.08 µg/mL (≈ 1.51 µM)
- Cures (Mus musculus): 0
- MST (P388 [2]): 25 days
- ILS (P388 [3]): 127%

Structure (SMILES): Cc1nc2c(C(=O)N[C@H]3C(=O)N[C@H](C(C)C)C(=O)N4CCC[C@H]4C(=O)N(C)CC(=O)N(C)[C@@H](C(C)C)C(=O)O[C@H]3C)c3nc4c(C(=O)N[C@@H]5C(=O)N[C@H](C(C)C)C(=O)N6CCC[C@H]6C(=O)N(C)CC(=O)N(C)[C@@H](C(C)C)C(=O)O[C@@H]5C)cc(=O)c(C)c-4oc3c(C)c2o1
- ΔTm (Nucleic Acid [4]): 1 °C

Structure (SMILES): Cc1ccc(C(=O)N[C@@H]2C(=O)N[C@H](C(C)C)C(=O)N3CCC[C@H]3C(=O)N(C)CC(=O)N(C)[C@@H](C(C)C)C(=O)O[C@@H]2C)c2c1Oc1c(c(C(=O)N[C@@H]3C(=O)N[C@H](C(C)C)C(=O)N4CCC[C@H]4C(=O)N(C)CC(=O)N(C)[C@@H](C(C)C)C(=O)O[C@@H]3C)c3nc(-c4ccccc4)oc3c1C)N2
- ILS (P388 [7]): 109%
- IC50 (CCRF-CEM): 9 µg/mL (≈ 6.7 µM)
- MST (P388 [8]): 23 days
- Cures (Mus musculus): 0

Structure (SMILES): Cc1ccc(C(=O)N[C@@H]2C(=O)N[C@H](C(C)C)C(=O)N3CCC[C@H]3C(=O)N(C)CC(=O)N(C)[C@@H](C(C)C)C(=O)O[C@@H]2C)c2c1Oc1c(c(C(=O)N[C@@H]3C(=O)N[C@H](C(C)C)C(=O)N4CCC[C@H]4C(=O)N(C)CC(=O)N(C)[C@@H](C(C)C)C(=O)O[C@@H]3C)c3nc(-c4c(F)c(F)c(F)c(F)c4F)c(=O)oc3c1C)N2
- MST (P388 [9]): 31.5 days
- IC50 (CCRF-CEM): 0.64 µg/mL (≈ 0.438 µM)
- Cures (Mus musculus): 1
- ILS (P388 [10]): 186%
